Compounds with a hit are over-represented: about 2.1% of the library has one in this group of screens.
CHRM1 PAM: human CHRM1 positive allosteric modulation. CHO-K1 hM1, Fluo-8 calcium fluorescence, ACh EC20; 0% = ACh EC20, 100% = maximal ACh. 0.088% of 360,000 active. P11229. activation, % at 3 µM; in the data active = activation above about 19%, passing the limit was not always enough
M5 antag: blocks acetylcholine activation of human M5 receptor; P08912; CHO-hM5 cells, Fluo-8 calcium fluorescence, ACh EC80; inhibition, % at 3 µM; 0.59% of 360,000 active; AID 624040;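 active = inhibition above a per-plate cutoff, the mean of that plate's test compounds plus 3 SD, cut at about 27% in these data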
Target sequence (P08912 whole entry, looked up): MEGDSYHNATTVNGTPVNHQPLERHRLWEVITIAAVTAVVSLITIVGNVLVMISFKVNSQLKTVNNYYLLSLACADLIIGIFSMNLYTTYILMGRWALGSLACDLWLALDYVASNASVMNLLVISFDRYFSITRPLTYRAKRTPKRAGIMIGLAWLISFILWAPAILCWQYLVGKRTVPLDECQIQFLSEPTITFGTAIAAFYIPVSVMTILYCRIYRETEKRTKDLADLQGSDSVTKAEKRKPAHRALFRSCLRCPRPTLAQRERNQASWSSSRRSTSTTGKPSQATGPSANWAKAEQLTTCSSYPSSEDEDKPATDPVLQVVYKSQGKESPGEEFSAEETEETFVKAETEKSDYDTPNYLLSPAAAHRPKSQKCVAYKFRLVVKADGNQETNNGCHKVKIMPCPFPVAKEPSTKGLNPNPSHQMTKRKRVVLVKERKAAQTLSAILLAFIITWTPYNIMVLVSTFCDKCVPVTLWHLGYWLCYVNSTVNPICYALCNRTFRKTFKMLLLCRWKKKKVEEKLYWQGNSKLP
CHRM1 antagonist: blocks human M1 muscarinic receptor; P11229; CHO-K1 hM1, Fluo-8 calcium fluorescence, ACh EC80 antagonist; inhibition, % at 3 µM; 1.3% of 360,000 active; AID 588852;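 active = percent inhibition above its own plate's cutoff, namely the mean of that plate's compound wells plus 3 SD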;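 note: peak over basal fluorescence ratio during 140 s after agonist addition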
CHRM5 PAM: CHRM5 positive allosteric modulation; CHO-K1 hM5, Fluo-8 calcium, ACh EC20 PAM; 0% = ACh EC20, 100% = ACh EC100; AID 624038; activation, % at 3 µM; 0.3% of 360,000 active;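 active = activation above the run cutoff, the mean activation of all test compounds plus 3 SD, cut at about 18% in these data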
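Replicates: One well per compound, no replicates | System: Human M5 receptor in CHO-K1 cells | Benchmarks: Low control EC20 acetylcholine (0%), high control EC100 acetylcholine (100%) | Probe or stimulus: Acetylcholine, EC20 level | Times: Fluo-8 loading 80 min at 37 °C plus 30 min room temperature | Signal: Intracellular calcium via Fluo-8 fluorescence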
M5 ag: CHRM5 agonism in calcium assay | P08912 | CHO-K1 hM5 cells, Fluo-8 calcium fluorescence; 0% DMSO wells, 100% maximal acetylcholine response | activation, % at 3 µM | 0.19% of 360,000 active | AID 624037;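 active = activation above the run's mean over test compounds plus 3 SD, cut at about 23% in these data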;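 note: signal is peak over basal fluorescence ratio across the kinetic read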
CHRM1 agonist: activates human CHRM1 receptor | CHO-K1 hM1, Fluo-8 calcium fluorescence, agonist mode; 0% DMSO, 100% acetylcholine EC100 | activation, % at 3 µM | AID 588814 | 0.33% of 360,000 active;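 active = activation above the run's mean compound activation plus 3 SD, cut at about 16% in these data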;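 note: peak over basal fluorescence ratio within a 140 s kinetic read after compound addition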
Numbers stand for hits.

Cc1nc([N+](=O)[O-])c(N2CCN(C)CC2)n1Cc1ccccc1 was read as CHRM1 PAM inactive, M5 antag inactive, CHRM1 antagonist 40.5, CHRM5 PAM inactive, M5 ag inactive and CHRM1 agonist inactive.
CN1CCN(C(=O)c2cc3nc(-c4ccco4)cc(C(F)(F)F)n3n2)CC1 was read as CHRM1 PAM inactive, M5 antag inactive, CHRM1 antagonist inactive, CHRM5 PAM inactive, M5 ag inactive and CHRM1 agonist inactive.
For Cc1cc(C)c(C(=O)CSc2nnc(-c3cccnc3)n2C)c(C)c1 the results were CHRM1 PAM inactive, M5 antag inactive, CHRM1 antagonist inactive, CHRM5 PAM inactive, M5 ag inactive and CHRM1 agonist inactive.
Screening CC(C)c1ccc(/C=C2\SC(=O)N(CC(=O)NC3C=CS(=O)(=O)C3)C2=O)cc1 (configuration not stated) returned CHRM1 PAM inactive, M5 antag inactive, CHRM1 antagonist 43, CHRM5 PAM inactive, M5 ag inactive and CHRM1 agonist inactive.
For Cc1cc(C)cc(NC(=O)c2ccc(CSc3nnc(C)s3)cc2)c1 the results were CHRM1 PAM inactive, M5 antag inactive, CHRM1 antagonist 36, CHRM5 PAM inactive, M5 ag inactive and CHRM1 agonist inactive.
Screening Cc1n[nH]c(=O)nc1NC(C)c1ccccc1 (configuration not stated) returned CHRM1 PAM inactive, M5 antag inactive, CHRM1 antagonist inactive, CHRM5 PAM inactive, M5 ag inactive and CHRM1 agonist inactive.
COc1ccc(NC(=O)COc2cccnc2[N+](=O)[O-])cc1OC was read as CHRM1 PAM inactive, M5 antag inactive, CHRM1 antagonist inactive, CHRM5 PAM inactive, M5 ag inactive and CHRM1 agonist inactive.
O=C(Nc1cccc(Cl)c1)Nc1cccc(Cl)c1 was read as CHRM1 PAM inactive, M5 antag inactive, CHRM1 antagonist inactive, CHRM5 PAM inactive, M5 ag inactive and CHRM1 agonist inactive.
`O=S(=O)(NC1CCSc2ccccc21)c1ccc(Cl)nc1` (configuration not stated) gave CHRM1 PAM inactive, M5 antag inactive, CHRM1 antagonist inactive, CHRM5 PAM inactive, M5 ag inactive and CHRM1 agonist inactive.
For CN(C)CCCN(C(=O)c1ccc(C(=O)c2ccccc2)cc1)c1nc2cc3c(cc2s1)OCCO3 the results were CHRM1 PAM inactive, M5 antag 28, CHRM1 antagonist inactive, CHRM5 PAM inactive, M5 ag inactive and CHRM1 agonist inactive.
Screening CCN(CC(=O)Nc1ccc(NC(C)=O)cc1)C(=O)c1c(C)nn(-c2ccc(F)cc2)c1Cl returned CHRM1 PAM inactive, M5 antag inactive, CHRM1 antagonist inactive, CHRM5 PAM inactive, M5 ag inactive and CHRM1 agonist inactive.
`CCOc1ccc(NC(=O)CN(C)C(=O)c2cn(-c3ccc(F)cc3)nc2-c2cccc(OC)c2)cc1OCC` gave CHRM1 PAM inactive, M5 antag inactive, CHRM1 antagonist inactive, CHRM5 PAM inactive, M5 ag inactive and CHRM1 agonist inactive.
CC(=O)Nc1ccc(S(=O)(=O)N2CCN(C(=O)c3ncoc3-c3ccccc3F)CC2)cc1 was read as CHRM1 PAM inactive, M5 antag inactive, CHRM1 antagonist inactive, CHRM5 PAM inactive, M5 ag inactive and CHRM1 agonist inactive.
`O=C1NC2(CCOc3ccccc32)C(=O)N1CC(=O)N(Cc1ccccc1)C1CCS(=O)(=O)C1` (configuration not stated) gave CHRM1 PAM inactive, M5 antag inactive, CHRM1 antagonist inactive, CHRM5 PAM 22, M5 ag inactive and CHRM1 agonist inactive.
For CC(=O)Nc1sc2c(c1C(c1ccccc1Cl)N1CCN(CCO)CC1)CCCC2 (configuration not stated) the results were CHRM1 PAM inactive, M5 antag 65, CHRM1 antagonist 45, CHRM5 PAM inactive, M5 ag inactive and CHRM1 agonist inactive.
For C[n+]1ccn(CC(=O)c2cccs2)c1 the results were CHRM1 PAM inactive, M5 antag inactive, CHRM1 antagonist inactive, CHRM5 PAM inactive, M5 ag inactive and CHRM1 agonist inactive.
CC(=O)Nc1ccc(S(=O)(=O)Nc2ccccc2N2CCOCC2)cc1Cl was read as CHRM1 PAM inactive, M5 antag inactive, CHRM1 antagonist inactive, CHRM5 PAM inactive, M5 ag inactive and CHRM1 agonist inactive.
